Key:
Assay type in all cases: functional
[1] = system: A549; assay: Growth inhibition of human A549 cells after 48 hrs by sulforhodamine B assay; conditions: A549, 48 h
In short: (§1)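 NCI 60-cell-line panel. Cells are grown in RPMI1640 with 5% fetal calf serum and 2 mM L-glutamine, seeded at a density set by growth characteristics, and preincubated 24 h. Compound is tested at a minimum of five concentrations at 10-fold dilution, with 48 h continuous exposure. Viability is read by sulforhodamine B protein assay. GI50, TGI and LC50 come from dose-response curves.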

[2] = system: EKVX; assay: Growth inhibition of human EKVX cells after 48 hrs by sulforhodamine B assay; in short: as §1
[3] = system: HOP-92; assay: Growth inhibition of human HOP92 cells after 48 hrs by sulforhodamine B assay; conditions: HOP-92, 48 h; in short: as §1
[4] = system: NCI-H226; assay: Growth inhibition of human NCI-H226 cells after 48 hrs by sulforhodamine B assay; conditions: NCI-H226, 48 h; in short: as §1
[5] = system: NCI-H322M; assay: Growth inhibition of human NCI-H322M cells after 48 hrs by sulforhodamine B assay; in short: as §1
[6] = system: HCT-116; assay: Growth inhibition of human HCT116 cells after 48 hrs by sulforhodamine B assay; conditions: HCT-116, 48 h; in short: as §1
[7] = system: KM12; assay: Growth inhibition of human KM12 cells after 48 hrs by sulforhodamine B assay; conditions: KM12, 48 h; in short: as §1
[8] = system: SF-268; assay: Growth inhibition of human SF268 cells after 48 hrs by sulforhodamine B assay; conditions: SF-268, 48 h; in short: as §1
[9] = system: SNB-19; assay: Growth inhibition of human SNB19 cells after 48 hrs by sulforhodamine B assay; conditions: SNB-19, 48 h
In short: (§2)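 NCI 60-cell-line panel (nine cancer types), with cells grown in RPMI1640 plus 5% fetal calf serum and 2 mM L-glutamine. Cells are seeded at a density that depends on the line and preincubated 24 h. Compounds are then applied at a minimum of five 10-fold dilutions over a 5-log range with 48 h continuous exposure. Viability is read by SRB protein assay, and GI50 is derived from dose-response curves in units of 10^-5 M.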

[10] = system: U-251; assay: Growth inhibition of human U251 cells after 48 hrs by sulforhodamine B assay; conditions: U-251, 48 h; in short: as §2
[11] = system: LOX IMVI; assay: Growth inhibition of human LOXIMVI cells after 48 hrs by sulforhodamine B assay; in short: as §1
[12] = system: SK-MEL-2; assay: Growth inhibition of human SK-MEL-2 cells after 48 hrs by sulforhodamine B assay; conditions: SK-MEL-2, 48 h; in short: as §1
[13] = system: SK-MEL-28; assay: Growth inhibition of human SK-MEL-28 cells after 48 hrs by sulforhodamine B assay; conditions: SK-MEL-28, 48 h; in short: as §1
[14] = system: SK-MEL-5; assay: Growth inhibition of human SK-MEL-5 cells after 48 hrs by sulforhodamine B assay; conditions: SK-MEL-5, 48 h; in short: as §1
[15] = system: UACC-62; assay: Growth inhibition of human UACC62 cells after 48 hrs by sulforhodamine B assay; conditions: UACC-62, 48 h; in short: as §2
[16] = system: IGROV-1; assay: Growth inhibition of human IGROV1 cells after 48 hrs by sulforhodamine B assay; conditions: IGROV-1, 48 h; in short: as §1
[17] = system: OVCAR-4; assay: Growth inhibition of human OVCAR4 cells after 48 hrs by sulforhodamine B assay; conditions: OVCAR-4, 48 h; in short: as §1
[18] = system: SK-OV-3; assay: Growth inhibition of human SKOV3 cells after 48 hrs by sulforhodamine B assay; conditions: SK-OV-3, 48 h; in short: as §1
[19] = system: 786-0; assay: Growth inhibition of human 786-0 cells after 48 hrs by sulforhodamine B assay; conditions: 786-0, 48 h; in short: as §1
[20] = system: ACHN; assay: Growth inhibition of human ACHN cells after 48 hrs by sulforhodamine B assay; in short: as §1
[21] = system: CAKI-1; assay: Growth inhibition of human Caki1 cells after 48 hrs by sulforhodamine B assay; conditions: CAKI-1, 48 h; in short: as §1
[22] = system: RXF 393; assay: Growth inhibition of human RXF393 cells after 48 hrs by sulforhodamine B assay; conditions: RXF 393, 48 h; in short: as §1
[23] = system: SN12C; assay: Growth inhibition of human SN12C cells after 48 hrs by sulforhodamine B assay; in short: as §1
[24] = system: NCI-H460; assay: Antiproliferative activity against human NCI-H460 cells assessed as cell growth at 100 uM after 48 hrs by alamar blue assay; conditions: NCI-H460, 48 h, read-out: Activity
In short: (§3)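 NCI three-cell-line primary screen. Cells are seeded and preincubated in microtiter plates. Compound is added at a single 10^-4 M concentration and cultures are incubated 48 h. The end-point is read with alamar blue. Results are given as percent growth relative to untreated control cells.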

[25] = system: SF-268; assay: Antiproliferative activity against human SF268 cells assessed as cell growth at 100 uM after 48 hrs by alamar blue assay; conditions: SF-268, 48 h, read-out: Activity; in short: as §3
[26] = system: UO-31; assay: Growth inhibition of human UO31 cells after 48 hrs by sulforhodamine B assay; conditions: UO-31, 48 h; in short: as §2
[27] = system: PC-3; assay: Growth inhibition of human PC3 cells after 48 hrs by sulforhodamine B assay; conditions: PC-3, 48 h; in short: as §1
[28] = system: DU-145; assay: Growth inhibition of human DU145 cells after 48 hrs by sulforhodamine B assay; conditions: DU-145, 48 h; in short: as §1
[29] = system: MDA-MB-231; assay: Growth inhibition of human MDA-MB-231 cells after 48 hrs by sulforhodamine B assay; conditions: MDA-MB-231, 48 h; in short: as §1
[30] = system: MDA-MB-435; assay: Growth inhibition of human MDA-MB-435 cells after 48 hrs by sulforhodamine B assay; conditions: MDA-MB-435, 48 h; in short: as §1
[31] = read-out: LC50 (the source's name)

COc1ccc(/C=N/c2nc3[nH]nc(C)n3c(=O)c2S(=O)(=O)NN2C(=O)C(CN3CCN(C)CC3)SC2c2cccs2)cc1 (stereo unspecified)
GI50 [1]: 3.65 µM | TGI [1]: > 100 µM | GI50 [2]: 39.7 µM | TGI [2]: > 100 µM | GI50 [3]: 9.41 µM | LC50 [3]: > 100 µM | TGI [3]: > 100 µM | GI50 [4]: 11.8 µM | LC50 (concentration killing 50% of cells) [4]: > 100 µM | TGI [4]: > 100 µM | GI50 [5]: 8.18 µM | TGI [5]: > 100 µM | GI50 [6]: 1.01 µM | LC50 (concentration killing 50% of cells) [6]: > 100 µM | TGI [6]: 20 µM | GI50 [7]: 3.02 µM | GI50 [8]: > 100 µM | TGI [8]: > 100 µM | CC50 [8, 31]: > 100 µM | GI50 [9]: 7.14 µM | TGI [9]: > 100 µM | GI50 [10]: 2.51 µM | LC50 [10]: > 100 µM | TGI [10]: > 100 µM | GI50 [11]: 2.16 µM | TGI [11]: > 100 µM | GI50 [12]: 5.55 µM | LC50 (concentration killing 50% of cells) [12]: > 100 µM | TGI [12]: > 100 µM | GI50 [13]: 16.4 µM | TGI [13]: > 100 µM | GI50 [14]: 0.72 µM | TGI [14]: 7.11 µM | CC50 [14, 31]: > 100 µM | GI50 [15]: 1.47 µM | TGI [15]: > 100 µM | CC50 [15, 31]: > 100 µM | GI50 [16]: 0.78 µM | LC50 [16]: > 100 µM | TGI [16]: 97.3 µM | GI50 [17]: > 100 µM | LC50 [17]: > 100 µM | TGI [17]: > 100 µM | GI50 [18]: 5.12 µM | TGI [18]: > 100 µM | GI50 [19]: 3.93 µM | TGI [19]: > 100 µM | CC50 [19, 31]: > 100 µM | GI50 [20]: 3.18 µM | TGI [20]: > 100 µM | CC50 [20, 31]: > 100 µM | GI50 [21]: 1.29 µM | LC50 (50% lethal concentration) [21]: > 100 µM | TGI [21]: > 100 µM | GI50 [22]: 2.34 µM | TGI [22]: > 100 µM | CC50 [22, 31]: > 100 µM | GI50 [23]: 4.68 µM | LC50 [23]: > 100 µM | TGI [23]: > 100 µM | growth at 100 µM [24]: 24% | growth at 100 µM [25]: 58% | GI50 [26]: 5.36 µM | LC50 [26]: > 100 µM | TGI [26]: > 100 µM | GI50 [27]: 2.89 µM | LC50 (concentration killing 50% of cells) [27]: > 100 µM | TGI [27]: 40 µM | GI50 [28]: 5.22 µM | LC50 (concentration giving 50% net cell kill) [28]: > 100 µM | TGI [28]: > 100 µM | GI50 [29]: 3.25 µM | LC50 (50% lethal concentration) [29]: > 100 µM | TGI [29]: 42.2 µM | GI50 [30]: 0.32 µM | TGI [30]: 5.2 µM

— ChEMBL document CHEMBL1153046, “Synthesis and antitumor activity of substituted triazolo[4,3-a]pyrimidin-6-sulfonamide with an incorporated thiazolidinone moiety” (2009)
